Measured values taken from paper PMC5648609 (Xenobiotica; the fate of foreign compounds in biological …, 2017).
Marks after values point to notes of the source that are not given here.

Experiments:
hOCT1 [1] = molecular target: T1, hOCT1 (Homo sapiens, UniProt O15245); test: ASP+-based fluorescence uptake inhibition assay, hOCT1; format: cell-based
T1 sequence (O15245 1-554): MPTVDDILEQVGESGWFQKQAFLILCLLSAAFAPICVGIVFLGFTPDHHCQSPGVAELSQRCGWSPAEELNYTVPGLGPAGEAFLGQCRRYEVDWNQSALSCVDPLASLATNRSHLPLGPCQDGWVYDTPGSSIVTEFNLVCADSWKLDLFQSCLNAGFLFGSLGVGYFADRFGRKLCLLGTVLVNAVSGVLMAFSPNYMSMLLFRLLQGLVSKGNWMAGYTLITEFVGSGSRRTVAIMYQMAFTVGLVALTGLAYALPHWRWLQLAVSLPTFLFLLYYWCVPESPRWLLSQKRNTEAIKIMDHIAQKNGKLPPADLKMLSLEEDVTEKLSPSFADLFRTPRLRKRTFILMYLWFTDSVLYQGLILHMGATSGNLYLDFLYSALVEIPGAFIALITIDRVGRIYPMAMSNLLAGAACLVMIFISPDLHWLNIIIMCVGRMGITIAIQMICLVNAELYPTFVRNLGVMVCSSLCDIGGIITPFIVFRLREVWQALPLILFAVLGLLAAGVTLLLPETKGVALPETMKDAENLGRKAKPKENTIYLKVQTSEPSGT

[2] = tested on: hOCT1-3 stably transfected HEK293 cells; test: MTT cytotoxicity assay, result stated across hOCT1-3 cells; settings: compared to vector-transfected HEK293 cells
[3] = tested on: pcDNA5 (control) stably transfected HEK293 cells; test: MTT cytotoxicity assay, pcDNA5 control cells; format: cell-based, human; settings: 72 h, vector control HEK293 cells, mean±SD of six experiments
[4] = tested on: hOCT3 stably transfected HEK293 cells; test: MTT cytotoxicity assay, hOCT3 cells; format: cell-based, human; settings: for TC50 OCT3: MTT, 72 h, hOCT3 HEK293 cells, mean±SD of six experiments; for Fold increase over pcDNA5 OCT3: ratio of TC50 pcDNA5 to TC50 hOCT3 cells
hOCT2 [5] = molecular target: T2, hOCT2 (Homo sapiens, UniProt O15244); test: ASP+-based fluorescence uptake inhibition assay, hOCT2; format: cell-based
T2 sequence (O15244 1-555): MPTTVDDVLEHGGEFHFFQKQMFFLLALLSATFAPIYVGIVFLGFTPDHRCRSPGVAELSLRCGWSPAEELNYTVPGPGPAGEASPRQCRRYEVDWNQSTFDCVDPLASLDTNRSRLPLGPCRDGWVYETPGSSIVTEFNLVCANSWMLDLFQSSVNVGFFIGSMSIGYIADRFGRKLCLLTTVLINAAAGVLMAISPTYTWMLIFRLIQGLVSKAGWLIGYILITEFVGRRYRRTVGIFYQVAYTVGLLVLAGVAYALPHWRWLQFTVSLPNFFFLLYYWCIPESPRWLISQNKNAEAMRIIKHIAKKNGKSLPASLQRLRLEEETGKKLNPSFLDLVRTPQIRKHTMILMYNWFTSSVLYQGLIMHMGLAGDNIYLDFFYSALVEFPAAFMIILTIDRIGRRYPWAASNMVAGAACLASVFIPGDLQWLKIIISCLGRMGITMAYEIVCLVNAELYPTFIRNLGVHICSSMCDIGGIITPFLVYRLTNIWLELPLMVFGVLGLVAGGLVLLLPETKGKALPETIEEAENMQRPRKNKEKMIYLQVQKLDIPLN

[6] = tested on: hOCT1 stably transfected HEK293 cells; test: MTT cytotoxicity assay, hOCT1 cells; format: cell-based, human; settings: for TC50 OCT1: MTT, 72 h, hOCT1 HEK293 cells, mean±SD of six experiments; for Fold increase over pcDNA5 OCT1: ratio of TC50 pcDNA5 to TC50 hOCT1 cells
[7] = tested on: hOCT2 stably transfected HEK293 cells; test: MTT cytotoxicity assay, hOCT2 cells; format: cell-based, human; settings: for TC50 OCT2: MTT, 72 h, hOCT2 HEK293 cells, mean±SD of six experiments; for Fold increase over pcDNA5 OCT2: ratio of TC50 pcDNA5 to TC50 hOCT2 cells
hOCT3 [8] = molecular target: T3, hOCT3 (Homo sapiens, UniProt O75751); test: ASP+-based fluorescence uptake inhibition assay, hOCT3; format: cell-based
T3 sequence (O75751 1-556): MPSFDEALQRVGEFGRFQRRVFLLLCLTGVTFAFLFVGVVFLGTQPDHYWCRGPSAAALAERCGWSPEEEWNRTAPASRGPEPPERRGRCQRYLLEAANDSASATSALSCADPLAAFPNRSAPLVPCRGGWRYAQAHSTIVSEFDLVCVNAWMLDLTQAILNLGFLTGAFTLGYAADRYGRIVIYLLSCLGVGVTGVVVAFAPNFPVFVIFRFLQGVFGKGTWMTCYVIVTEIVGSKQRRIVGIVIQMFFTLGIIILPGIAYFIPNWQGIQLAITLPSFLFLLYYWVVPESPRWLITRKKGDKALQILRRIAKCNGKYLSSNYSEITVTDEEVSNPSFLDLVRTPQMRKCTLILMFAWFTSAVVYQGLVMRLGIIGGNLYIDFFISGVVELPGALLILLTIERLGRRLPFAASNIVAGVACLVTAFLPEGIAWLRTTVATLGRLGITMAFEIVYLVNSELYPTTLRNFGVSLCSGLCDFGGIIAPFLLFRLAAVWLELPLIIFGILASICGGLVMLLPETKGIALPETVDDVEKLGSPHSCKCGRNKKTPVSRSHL

hOCT3 [9] = molecular target: T3, hOCT3; test: β-Carboline uptake assay; format: in vitro ADME; settings: 1 μM substrate, 30 minutes
Outline: (§1)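 Flp-in HEK293 cells stably expressing the transporter, with empty pcDNA5/FRT vector cells as control, were grown overnight at 100 000 cells/well on poly-L-ornithine-coated plastic. Cells were washed twice with HBSS, acclimated for 10 min at 37 °C, then given 1 µM substrate in HBSS for 30 min. Uptake was stopped with three ice-cold HBSS washes. Cells were lysed in acetonitrile with internal standard, and drug was quantified by ESI-positive LC-MS/MS and normalized to total protein (BCA).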

[10] = single ingestion of Ayahuasca, healthy volunteers; ref Riba et al., 2012; cited from earlier work
hOCT1 [11] = molecular target: T1, hOCT1; test: β-Carboline uptake assay; format: in vitro ADME; settings: 1 μM substrate, 30 minutes
Outline: as §1

[12] = human plasma; ref Ito et al., 2012; cited from earlier work
hOCT2 [13] = molecular target: T2, hOCT2; settings: read-out: Ki for hOCT2; hOCT2 expressed in HEK293 cells; ref Ito et al., 2012; cited from earlier work

Compound: Cn1c2c(c3ccccc31)CC[N+](C)=C2.[I-] [2,9-dimethyl-4,9-dihydro-3Hβ-carbolin-2-ium, iodide]
- IC50 (hOCT1 [1]): 40.4 ± 2.4 µM
- Effect of hOCT1-3 expression on cytotoxicity (in words) [2]: no significant effect
- TC50 pcDNA5 [3]: 127 ± 18 µM
- TC50 OCT3 [4]: 80.6 ± 7.2 µM
- Fold increase over pcDNA5 OCT3 [4]: 1.6 fold
- IC50 (hOCT2 [5]): 0.524 ± 0.088 µM
- TC50 OCT1 [6]: 119 ± 33 µM
- Fold increase over pcDNA5 OCT1 [6]: 1.1 fold
- TC50 OCT2 [7]: 117 ± 22 µM
- Fold increase over pcDNA5 OCT2 [7]: 1.1 fold
- IC50 (hOCT3 [8]): 7.3 ± 0.5 µM

Compound: COc1ccc2c3c([nH]c2c1)C(C)=NCC3 [Harmaline, 4,9-dihydro-7-methoxy-1-methyl-3H-pyrido[3,4-b] indole]
- Accumulation in hOCT3 transfected cells relative to vector cells (hOCT3 [9]): ~ 2 fold
- Plasma concentration after Ayahuasca [10]: mid to high nanomolar range
- IC50 (hOCT1 [1]): 27.6 ± 3.8 µM
- Effect of hOCT1-3 expression on cytotoxicity (in words) [2]: no significant effect
- TC50 pcDNA5 [3]: 23.0 ± 3.6 µM
- TC50 OCT3 [4]: 33.1 ± 8.2 µM
- Fold increase over pcDNA5 OCT3 [4]: 0.69 fold
- Accumulation in hOCT1 transfected cells relative to vector cells (hOCT1 [11]): ~ 2 fold
- TC50 OCT1 [6]: 23.0 ± 5.1 µM
- Fold increase over pcDNA5 OCT1 [6]: 1.0 fold
- TC50 OCT2 [7]: 35.5 ± 3.8 µM
- Fold increase over pcDNA5 OCT2 [7]: 0.65 fold
- IC50 (hOCT3 [8]): 4.76 ± 0.46 µM

Compound: COc1ccc2c(c1)[nH]c1c(C)nccc12 [Harmine, 7-methoxy-1-methyl-9H-pyrido[3,4-b] indole]
- IC50 (hOCT1 [1]): 23.1 ± 2.8 µM
- Effect of hOCT1-3 expression on cytotoxicity (in words) [2]: no significant effect
- TC50 pcDNA5 [3]: 2.87 ± 0.47 µM
- TC50 OCT3 [4]: 2.81 ± 0.23 µM
- TC50 OCT1 [6]: 2.55 ± 0.26 µM
- TC50 OCT2 [7]: 3.01 ± 0.41 µM
- IC50 (hOCT3 [8]): 17.7 ± 1 µM

Compound: C[n+]1ccc(-c2ccccc2)cc1 [MPP+, 1-methyl-4-phenylpyridinium]
- TC50 pcDNA5 [3]: 63.6 ± 12.7 µM
- TC50 OCT3 [4]: 5.86±0.68 ^a μM
- Fold increase over pcDNA5 OCT3 [4]: 10.9 fold
- TC50 OCT1 [6]: 3.88±0.38 ^a μM
- Fold increase over pcDNA5 OCT1 [6]: 16.4 fold
- TC50 OCT2 [7]: 7.16±0.75 ^a μM
- Fold increase over pcDNA5 OCT2 [7]: 8.9 fold

Compound: C[n+]1ccc2c(c1)[nH]c1ccccc12.[I-] [Norharmanium, 2-methyl-9H-β-carboline-2-ium, iodide]
- IC50 (hOCT1 [1]): 70.5 ± 6.6 µM
- Effect of hOCT1-3 expression on cytotoxicity (in words) [2]: greatly increased toxicity
- TC50 pcDNA5 [3]: 119 ± 18 µM
- TC50 OCT3 [4]: 10.8±1.4 ^a μM
- Fold increase over pcDNA5 OCT3 [4]: 11.0 fold
- TC50 OCT1 [6]: 9.05±2.54 ^a μM
- Fold increase over pcDNA5 OCT1 [6]: 13.1 fold
- TC50 OCT2 [7]: 13.4±2.4 ^a μM
- Fold increase over pcDNA5 OCT2 [7]: 8.9 fold
- IC50 (hOCT3 [8]): 13.1 ± 0.1 µM

Compound: CN/C(=N/CCSCc1nc[nH]c1C)NC#N [cimetidine]
- Clinically encountered concentrations in plasma [12]: 2.0 to 3.6 µM
- Ki (hOCT2 [13]): 95 to 146 µM
